{"data": "Measurements gathered from unrelated publications", "target": "Tyrosine-protein kinase ITK/TSK (ITK, Homo sapiens, UniProt Q08881)", "Sequence (Q08881 1-620, as in one of the studies)": "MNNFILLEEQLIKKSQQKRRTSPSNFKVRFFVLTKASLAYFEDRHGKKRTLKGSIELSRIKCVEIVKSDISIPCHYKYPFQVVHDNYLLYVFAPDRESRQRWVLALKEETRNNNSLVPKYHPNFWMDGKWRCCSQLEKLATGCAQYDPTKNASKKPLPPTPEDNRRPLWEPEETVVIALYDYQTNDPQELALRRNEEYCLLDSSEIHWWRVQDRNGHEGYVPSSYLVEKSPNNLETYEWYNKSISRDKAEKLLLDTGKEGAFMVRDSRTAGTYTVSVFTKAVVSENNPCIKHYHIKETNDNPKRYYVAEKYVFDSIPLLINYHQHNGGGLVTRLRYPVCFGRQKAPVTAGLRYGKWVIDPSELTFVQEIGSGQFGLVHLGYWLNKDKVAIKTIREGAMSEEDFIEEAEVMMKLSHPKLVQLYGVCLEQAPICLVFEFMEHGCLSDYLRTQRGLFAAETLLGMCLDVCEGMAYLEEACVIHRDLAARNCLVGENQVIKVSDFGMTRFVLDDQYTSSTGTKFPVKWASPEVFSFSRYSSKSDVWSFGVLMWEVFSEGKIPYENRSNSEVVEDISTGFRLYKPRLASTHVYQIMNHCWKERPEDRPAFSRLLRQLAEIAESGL"}
{"Structure (SMILES)": "O=C(Nc1cccnn1)N1CC(C/C=C/c2cncc(Oc3ccc(C(F)(F)F)cn3)n2)C1", "read-out": "cell-free assay", "technique": "competition with immobilised ligand", "tested at": "1 µM", "remaining binding [%]": 100}
{"Structure (SMILES)": "CNC(=O)[C@@H]1CC[C@@H](n2c(-c3ccc4cnccc4c3)nc3ccc(C(=O)NCc4cccc(C(N)=O)c4)cc32)C1", "read-out": "binding", "technique": "competition with immobilised ligand", "tested at": "1 µM", "remaining binding [%]": 99}
{"Structure (SMILES)": "FC(F)(F)Oc1cccc(-c2cnc3ccc(-c4ccncc4)nn23)c1", "read-out": "cell-free assay", "technique": "competition with immobilised ligand", "tested at": "5 µM", "remaining binding [%]": 84}
{"Structure (SMILES)": "O=C(Nc1c[nH]nc1C(=O)NC1CCNCC1)c1cc(F)cc(F)c1", "read-out": "binding", "technique": "competition with immobilised ligand", "tested at": "1 µM", "remaining binding [%]": 100}
{"Structure (SMILES)": "CN1CCN(c2cnc3c(C4CCN(C(=O)c5ccc(OC(F)(F)F)cc5N)CC4)ncnc3c2)CC1", "read-out": "cell-free assay", "technique": "competition with immobilised ligand", "tested at": "1 µM", "remaining binding [%]": 100}
{"Structure (SMILES)": "CCN1CCN(Cc2ccc(C(=O)Nc3ccc(C)c(Oc4ccc5c(c4)CC(=O)N5)c3)cc2C(F)(F)F)CC1", "read-out": "binding", "technique": "competition with immobilised ligand", "tested at": "1 µM", "remaining binding [%]": 72}
{"Structure (SMILES)": "Cc1cnc(Nc2ccc(C(=O)N3CCC(N4CCCC4)CC3)cc2)nc1-c1cc2ccccc2s1", "read-out": "binding", "technique": "competition with immobilised ligand", "tested at": "1 µM", "remaining binding [%]": 59}
{"Structure (SMILES)": "CN(c1nccc(-c2cnn3ncccc23)n1)C1CC1", "read-out": "binding", "tested at": "1 µM", "remaining binding [%]": 100}
{"Structure (SMILES)": "O=C(NCCCN1CCOCC1)c1ccc(Nc2ncc(Cl)c(-c3ccc(Cl)s3)n2)cc1", "read-out": "binding", "technique": "competition with immobilised ligand", "tested at": "1 µM", "remaining binding [%]": 40}
{"Structure (SMILES)": "CN(C)c1nccc(-c2cnc3ncccn23)n1", "read-out": "binding", "tested at": "1 µM", "remaining binding [%]": 88}
{"Structure (SMILES)": "c1cncc(-c2cccc(Nc3nccc(NC4CCCCC4)n3)c2)c1", "read-out": "binding", "technique": "competition with immobilised ligand", "tested at": "10 µM", "remaining binding [%]": 80}
{"Structure (SMILES)": "Cc1c(NC(=O)c2cc(C(N)=O)nc3cc(F)ccc23)c(C(F)(F)F)nn1Cc1ccc(C#N)cc1", "read-out": "cell-free assay", "technique": "competition with immobilised ligand", "tested at": "1 µM", "remaining binding [%]": 78}
{"Structure (SMILES)": "F[C@@H]1CCN(c2nccc(-c3cnn4ncccc34)n2)C1", "read-out": "binding", "tested at": "1 µM", "remaining binding [%]": 100}
{"Structure (SMILES)": "O=C(c1ccc(Nc2ncc(Cl)c(-c3cc4ccccc4s3)n2)cc1)N1CCC(N2CCCC2)CC1", "read-out": "binding", "technique": "competition with immobilised ligand", "tested at": "1 µM", "remaining binding [%]": 50}
{"Structure (SMILES)": "COc1ccc2c(c1)O[C@H](c1ccc(OC)c(OC)c1)C[C@@H]2NC(=O)C1(c2ccc3c(c2)OC(F)(F)O3)CC1", "read-out": "cell-free assay", "technique": "competition with immobilised ligand", "tested at": "1 µM", "remaining binding [%]": 100}
{"Structure (SMILES)": "C[C@@H]1CCN(c2nccc(-c3cnn4ncccc34)n2)C1", "read-out": "binding", "tested at": "1 µM", "remaining binding [%]": 91}
{"Structure (SMILES)": "O=C(O)[C@H]1[C@H](Cn2nnc3ccccc3c2=O)CC[C@@H]1C(=O)c1ccc(OCCC2CCOCC2)cc1", "read-out": "cell-free assay", "technique": "competition with immobilised ligand", "tested at": "1 µM", "remaining binding [%]": 100}
{"Structure (SMILES)": "N[C@@H]1CCN(c2nccc(-c3cnn4ncccc34)n2)C1", "read-out": "binding", "tested at": "1 µM", "remaining binding [%]": 93}
{"Structure (SMILES)": "COc1cc(-c2cn(C3CCc4c(F)cccc4N(CC(F)(F)F)C3=O)nn2)ccc1-n1cnc(C)c1 (centres unmarked)", "read-out": "cell-free assay", "technique": "competition with immobilised ligand", "tested at": "1 µM", "remaining binding [%]": 100}
{"Structure (SMILES)": "CN(CCCC(F)(F)F)c1nccc(-c2cnn3ncccc23)n1", "read-out": "binding", "tested at": "1 µM", "remaining binding [%]": 95}
